Results taken from ChEMBL document CHEMBL3352219, “Triterpenes from Alisma orientalis act as androgen receptor agonists, progesterone receptor antagonists, and glucocorticoid receptor antagonists” (Bioorg Med Chem Lett, 2014).
The source made the active and inactive calls. No cut-off for these calls is given here.

What was measured:
[1] = system: HepG2; assay: Cytotoxicity against human HepG2 cells; assay type: cell-based
[2] = molecular target: T1, Androgen receptor (Homo sapiens) (UniProt P10275); assay: Agonist activity at androgen receptor (unknown origin) expressed in human HepG2 cells assessed as relative luciferase activity at 1 uM by MMTV promoter-driven luciferase reporter gene assay relative to untreated vehicle control; assay type: cell-based
T1 sequence (whole entry): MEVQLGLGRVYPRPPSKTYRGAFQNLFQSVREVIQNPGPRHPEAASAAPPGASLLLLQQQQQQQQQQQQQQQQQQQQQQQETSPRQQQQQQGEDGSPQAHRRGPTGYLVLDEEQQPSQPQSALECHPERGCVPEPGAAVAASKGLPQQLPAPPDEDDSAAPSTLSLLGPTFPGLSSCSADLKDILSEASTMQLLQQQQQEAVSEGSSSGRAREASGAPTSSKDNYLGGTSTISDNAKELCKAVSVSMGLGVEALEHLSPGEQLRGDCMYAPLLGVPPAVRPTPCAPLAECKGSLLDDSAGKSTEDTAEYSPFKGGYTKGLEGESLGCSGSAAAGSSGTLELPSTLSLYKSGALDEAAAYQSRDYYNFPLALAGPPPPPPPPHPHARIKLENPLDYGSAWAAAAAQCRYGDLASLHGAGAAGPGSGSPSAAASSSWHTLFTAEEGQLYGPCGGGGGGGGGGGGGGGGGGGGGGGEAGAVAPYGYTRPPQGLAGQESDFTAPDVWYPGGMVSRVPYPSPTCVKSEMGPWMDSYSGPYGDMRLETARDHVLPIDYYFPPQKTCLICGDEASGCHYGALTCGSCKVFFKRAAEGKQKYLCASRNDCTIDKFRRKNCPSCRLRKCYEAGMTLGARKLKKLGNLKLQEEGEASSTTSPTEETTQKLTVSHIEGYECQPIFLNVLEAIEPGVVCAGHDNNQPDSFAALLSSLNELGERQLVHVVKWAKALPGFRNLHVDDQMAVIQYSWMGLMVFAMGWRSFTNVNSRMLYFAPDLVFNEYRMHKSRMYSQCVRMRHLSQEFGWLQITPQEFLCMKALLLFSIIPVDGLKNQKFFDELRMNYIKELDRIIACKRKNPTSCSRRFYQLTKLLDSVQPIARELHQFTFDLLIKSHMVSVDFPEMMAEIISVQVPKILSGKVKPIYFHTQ
Outline: (§1)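 HepG2 in phenol red-free DMEM with 10% charcoal-stripped FBS, plated in triplicate at 1 × 10^5 cells/well. After 24 h, transfected with 2 µg wild-type AR expression plasmid (pCMV-AR), 6 µg pMMTV-luc reporter and 1 µg β-galactosidase plasmid. Treated 24 h, then lysed. Luciferase normalized to β-gal and expressed relative to DMSO vehicle (=1).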

[3] = molecular target: T1, Androgen receptor (Homo sapiens); assay: Agonist activity at androgen receptor (unknown origin) expressed in human HepG2 cells assessed as relative luciferase activity at 100 nM by MMTV promoter-driven luciferase reporter gene assay relative to untreated vehicle control; assay type: cell-based; outline: as §1
[4] = molecular target: T2, Progesterone receptor (Homo sapiens) (UniProt P06401); assay: Agonist activity at progesterone receptor (unknown origin) expressed in human HepG2 cells assessed as relative luciferase activity at 20 uM by MMTV promoter-driven luciferase reporter gene assay relative to progesterone; assay type: cell-based
T2 sequence (whole entry): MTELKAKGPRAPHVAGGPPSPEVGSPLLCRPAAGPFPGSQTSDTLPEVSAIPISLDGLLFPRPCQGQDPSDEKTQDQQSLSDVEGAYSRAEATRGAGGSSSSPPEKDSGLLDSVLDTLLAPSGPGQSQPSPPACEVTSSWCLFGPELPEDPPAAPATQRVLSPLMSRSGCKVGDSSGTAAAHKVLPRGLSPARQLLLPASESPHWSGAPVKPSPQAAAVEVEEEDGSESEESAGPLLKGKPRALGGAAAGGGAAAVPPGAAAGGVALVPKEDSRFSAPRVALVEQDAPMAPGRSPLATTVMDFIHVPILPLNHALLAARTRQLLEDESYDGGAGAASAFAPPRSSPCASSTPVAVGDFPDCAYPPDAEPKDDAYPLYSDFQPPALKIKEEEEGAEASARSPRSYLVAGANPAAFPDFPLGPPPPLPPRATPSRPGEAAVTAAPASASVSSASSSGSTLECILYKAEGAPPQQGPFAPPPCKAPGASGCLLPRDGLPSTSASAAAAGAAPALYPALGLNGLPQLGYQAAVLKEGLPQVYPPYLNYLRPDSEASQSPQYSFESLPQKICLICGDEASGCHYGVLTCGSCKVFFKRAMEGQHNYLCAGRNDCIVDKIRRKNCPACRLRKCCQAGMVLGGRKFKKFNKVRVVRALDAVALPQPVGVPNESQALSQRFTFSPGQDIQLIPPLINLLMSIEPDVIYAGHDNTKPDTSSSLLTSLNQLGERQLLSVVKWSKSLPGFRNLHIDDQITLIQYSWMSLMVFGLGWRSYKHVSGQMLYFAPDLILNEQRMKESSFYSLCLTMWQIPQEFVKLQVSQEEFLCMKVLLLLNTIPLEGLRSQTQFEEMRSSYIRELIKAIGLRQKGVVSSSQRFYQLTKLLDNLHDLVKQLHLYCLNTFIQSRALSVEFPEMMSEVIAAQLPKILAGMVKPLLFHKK

[5] = molecular target: T2, Progesterone receptor (Homo sapiens); assay: Antagonist activity at progesterone receptor (unknown origin) expressed in human HepG2 cells assessed as reduction in progesterone-induced response at 10 uM by MMTV promoter-driven luciferase reporter gene assay; assay type: cell-based
Outline: (§2)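 Triplicate HepG2 wells in phenol red-free, charcoal-stripped serum medium. Cotransfected with 2 µg pCMV-PR, 6 µg pMMTV-luc and 1 µg β-gal plasmid. Compound added with 10 nM progesterone for 24 h. Lysate luminescence normalized to β-galactosidase and expressed relative to progesterone alone (=1).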

[6] = molecular target: T2, Progesterone receptor (Homo sapiens); assay: Antagonist activity at progesterone receptor (unknown origin) expressed in human HepG2 cells assessed as reduction in progesterone-induced response at 1 uM by MMTV promoter-driven luciferase reporter gene assay; assay type: cell-based; outline: as §2
[7] = molecular target: T2, Progesterone receptor (Homo sapiens); assay: Antagonist activity at progesterone receptor (unknown origin) expressed in human HepG2 cells assessed as reduction in progesterone-induced response at 100 nM by MMTV promoter-driven luciferase reporter gene assay; assay type: cell-based; outline: as §2
[8] = molecular target: T3, Glucocorticoid receptor (Homo sapiens) (UniProt P04150); assay: Antagonist activity at glucocorticoid receptor (unknown origin) expressed in human HepG2 cells assessed as reduction in dexamethasone-induced response at 10 uM by MMTV promoter-driven luciferase reporter gene assay; assay type: cell-based; conditions: in the assay text read “GRE promoter-driven” for “MMTV promoter-driven”
T3 sequence (whole entry): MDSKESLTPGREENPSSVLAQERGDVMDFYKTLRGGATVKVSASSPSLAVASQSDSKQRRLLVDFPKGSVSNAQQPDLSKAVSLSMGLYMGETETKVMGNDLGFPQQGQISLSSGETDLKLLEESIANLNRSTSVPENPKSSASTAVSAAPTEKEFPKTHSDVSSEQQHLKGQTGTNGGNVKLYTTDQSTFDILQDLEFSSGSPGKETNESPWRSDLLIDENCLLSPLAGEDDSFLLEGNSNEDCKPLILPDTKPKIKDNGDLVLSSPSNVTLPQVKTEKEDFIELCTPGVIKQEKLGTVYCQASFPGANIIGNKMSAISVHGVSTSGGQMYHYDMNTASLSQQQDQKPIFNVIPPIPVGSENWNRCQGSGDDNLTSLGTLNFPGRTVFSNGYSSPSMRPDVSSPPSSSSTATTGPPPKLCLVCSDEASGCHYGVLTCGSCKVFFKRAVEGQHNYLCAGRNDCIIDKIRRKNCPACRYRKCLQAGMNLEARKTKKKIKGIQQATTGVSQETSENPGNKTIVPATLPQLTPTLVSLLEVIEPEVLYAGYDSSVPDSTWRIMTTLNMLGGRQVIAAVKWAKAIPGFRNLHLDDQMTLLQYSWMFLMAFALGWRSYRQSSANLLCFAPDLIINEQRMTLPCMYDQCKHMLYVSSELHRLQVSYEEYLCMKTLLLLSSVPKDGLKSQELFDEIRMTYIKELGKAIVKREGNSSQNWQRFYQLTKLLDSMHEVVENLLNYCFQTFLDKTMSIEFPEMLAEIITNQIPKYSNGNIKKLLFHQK
Outline: (§3)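 HepG2 in phenol red-free DMEM with charcoal-stripped FBS, triplicate wells. Transfected with 2 µg pCMV-GR, 6 µg pGRE-luc reporter and 1 µg β-gal control. Compound co-treated with 5 nM dexamethasone for 24 h. Luciferase/β-galactosidase ratio expressed relative to dexamethasone alone (=1).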

[9] = molecular target: T3, Glucocorticoid receptor (Homo sapiens); assay: Antagonist activity at glucocorticoid receptor (unknown origin) expressed in human HepG2 cells assessed as reduction in dexamethasone-induced response at 1 uM by MMTV promoter-driven luciferase reporter gene assay; assay type: cell-based; conditions: in the assay text read “GRE promoter-driven” for “MMTV promoter-driven”; outline: as §3
[10] = molecular target: T3, Glucocorticoid receptor (Homo sapiens); assay: Antagonist activity at glucocorticoid receptor (unknown origin) expressed in human HepG2 cells assessed as reduction in dexamethasone-induced response at 100 nM by MMTV promoter-driven luciferase reporter gene assay; assay type: cell-based; conditions: in the assay text read “GRE promoter-driven” for “MMTV promoter-driven”; outline: as §3
[11] = molecular target: T3, Glucocorticoid receptor (Homo sapiens); assay: Agonist activity at glucocorticoid receptor (unknown origin) expressed in human HepG2 cells assessed as relative luciferase activity at 20 uM by GRE promoter-driven luciferase reporter gene assay relative to dexamethasone

Row | Activity [2] | Activity [3] | Activity [4] | Activity (% of progesterone control) [5] [%] | Activity (% of progesterone control) [6] [%] | inhibition [7] | Activity (% of dexamethasone control) [8] [%] | Activity (% of dexamethasone control) [9] [%] | inhibition [10] | Activity [11] | SMILES | Activity [1]
1 | inactive | inactive | inactive | 66 | 82 | Active | 39 | 56 | Active | inactive | CC(=O)O[C@@H](C[C@@H](C)C1=C2C[C@H](O)[C@H]3[C@@]4(C)CCC(=O)C(C)(C)[C@@H]4CC[C@]3(C)[C@@]2(C)CC1)[C@@H](O)C(C)(C)O | Non-toxic
2 | inactive | inactive | inactive | 64 | 71 | inactive | 30 | 56 | inactive | inactive | CC(=O)O[C@@H](C[C@@H](C)C1=C2[C@H](O)[C@H](O)[C@H]3[C@@]4(C)CCC(=O)C(C)(C)[C@@H]4CC[C@]3(C)[C@@]2(C)CC1=O)[C@H]1OC1(C)C | Non-toxic
3 | – | – | – | – | – | – | – | – | – | – | C[C@H](C[C@H](O)[C@H]1OC1(C)C)C1=C2C[C@H](O)[C@H]3[C@@]4(C)CCC(=O)C(C)(C)[C@@H]4CC[C@]3(C)[C@@]2(C)CC1 [ALISOL B] | Toxic
